TAAR1 agonist: human TAAR1 agonism. Q96RJ0. CHO RD-HGA16 TAAR1, Fluo-8 calcium fluorescence; vehicle wells 0%, saturating PEA agonist 100%. activation, % at 3 µM. 0.99% of 360,000 active. AID 624467;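 active = activation above the mean activation of all test compounds in the run plus 3 SD, cut at about 38% in these data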
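Assay system – CHO-derived RD-HGA16 cells with stable Gα16 and human TAAR1 · Compound dosing – one-point dosing at 3 µM (nominal) · Incubation – 17-24 h seeding, 75 min 37 °C dye, 30 min RT · Measured by – kinetic Fluo-8 calcium fluorescence · Control set – DMSO vehicle as 0%, PEA at EC100 as 100% · Repeats – single well for each compound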
TAAR1 antag: human TAAR1 antagonism; Q96RJ0; CHO RD-HGA16 TAAR1, Fluo-8 calcium fluorescence, antagonist; inhibition, % at 3 µM; 1.5% of 360,000 active;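 active = inhibition above a per-plate cutoff, the mean inhibition of test compounds on that plate plus 3 SD, cut at about 49% in these data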
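Assay system: RD-HGA16 CHO cells with stable hTAAR1 and Gα16 / Reagent: EC80 β-phenethylamine stimulus / Doses: 3 µM, single point / Timing: dye loading 75 min at 37 °C, then 30 min room temperature / Measured by: Fluo-8 intracellular calcium dye fluorescence, real-time kinetic reads / Controls: vehicle wells and EC80 agonist wells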
M4 PAM: CHRM4 positive allosteric modulation | P08173 | CHO-K1 hM4/Gqi5, Fluo-8 calcium fluorescence, ACh EC20; 0% = ACh EC20, 100% = maximal ACh | activation, % at 3 µM | 0.4% of 360,000 active | AID 624126;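 active = activation above its plate's cutoff, the mean activation of sample wells plus 3 SD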
Target sequence (P08173 whole entry, looked up): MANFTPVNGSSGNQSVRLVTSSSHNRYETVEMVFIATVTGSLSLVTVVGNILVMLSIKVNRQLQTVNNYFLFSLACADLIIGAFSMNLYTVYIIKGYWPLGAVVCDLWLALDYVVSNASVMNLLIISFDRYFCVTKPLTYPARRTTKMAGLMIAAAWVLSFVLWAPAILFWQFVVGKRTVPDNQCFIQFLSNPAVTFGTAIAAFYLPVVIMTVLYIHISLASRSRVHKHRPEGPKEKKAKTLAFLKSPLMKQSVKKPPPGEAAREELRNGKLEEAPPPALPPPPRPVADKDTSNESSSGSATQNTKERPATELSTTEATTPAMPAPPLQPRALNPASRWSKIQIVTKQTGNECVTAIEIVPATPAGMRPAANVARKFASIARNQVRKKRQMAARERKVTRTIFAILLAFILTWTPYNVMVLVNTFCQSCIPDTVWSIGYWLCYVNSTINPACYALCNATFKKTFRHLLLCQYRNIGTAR
M4 ag: CHRM4 agonism in calcium assay | P08173 | CHO-K1 hM4/Gqi5, Fluo-8 calcium fluorescence; vehicle 0%, full acetylcholine response 100% | activation, % at 3 µM | 0.14% of 360,000 active | AID 624127;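 active = activation above the run mean over all test wells plus 3 SD, cut at about 32% in these data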;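 note: peak over basal fluorescence ratio per well then scaled between controls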
CHRM4 antagonist: antagonists of human muscarinic M4 receptor (CHRM4). P08173. CHO-hM4 cells, ACh EC80, Fluo-8 calcium fluorescence. inhibition, % at 3 µM. 0.73% of 360,000 active. AID 624125;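 active = inhibition above its plate's cutoff, the mean inhibition of sample wells plus 3 SD, cut at about 27% in these data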
Of the large screens only hits and unclear results are named; the others gave an inactive call. An excerpt weighted towards active compounds, which were near 3% of everything screened.

Fc1ccc(C2N(c3ccccc3)C(=S)N3CCCN23)cc1 (configuration not stated)	none
Cc1cc(Cl)ccc1OCC(=O)NCc1ccncc1	none
O=C1CCC[C@@H]2C[C@@]3(C[C@@H]4CCN1[C@H]24)Nc1cc(Cl)c(Cl)cc1NC3=NCc1ccccc1	none
Cc1cc(C)cc(OCCCN2CCC(C(O)(c3ccccc3)c3ccccc3)CC2)c1	none (no result: M4 PAM, M4 ag, CHRM4 antagonist)
CCOc1ccccc1NC(=O)N1CCc2ccccc2C1	TAAR1 agonist 41
O=C1CC(=C(c2ccccc2)c2ccccc2)C(=O)N1CCCN1CCN(c2cccc(Cl)c2)CC1	CHRM4 antagonist 28.1
CC(C)(C)OC(=O)NC1CC2CCCC(C1)N2Cc1ccccc1 (configuration not stated)	CHRM4 antagonist 83.5
O=C(N/N=C/c1ccccc1)c1ccc(NC(=O)c2ccc(F)cc2)cc1	M4 PAM 23.9
CC(C)c1ccc(NC(=O)CN(C)C2=NS(=O)(=O)c3ccccc32)cc1	none
Cc1cc2c(cc1C)CSC(c1ccccc1O)SC2	TAAR1 antag 66.0
Cc1ccccc1Cn1nc(C)c(NC(=O)C2c3ccccc3Oc3ccccc32)c1C	TAAR1 agonist 39.5
COc1ccc(NC(=O)C(Cl)=C(Cl)Cl)cn1	none
COc1cccc(NC(=O)CNC(C)CCC(C)C)c1 (configuration not stated)	TAAR1 agonist 38
CCN1C(=O)[C@H]2[C@@H](c3ccc(-c4ccccc4)cc3)N3CCCC[C@@]3(C(=O)OC)[C@H]2C1=O	M4 PAM 24
Cc1[nH]c(C)c(S(=O)(=O)NCc2ccc(N(C)C)cc2)c1C(=O)N1CCCC1	M4 PAM 18
CCCCCCCCN1C(=O)[C@@H](CC(=O)N2CCCC2)C[C@@]2(C(=O)OC)C1=C[C@H](C1CCCC1)O[C@@H]2C	none (no result: M4 PAM, M4 ag, CHRM4 antagonist)
Cc1sc2ncnc(N3CCC(C(=O)Nc4ccccc4C(C)(C)C)CC3)c2c1C	none
O=C(CN(Cc1ccccc1F)S(=O)(=O)c1ccc(Cl)cc1)NCCC1=CCCCC1	none
Cc1ccccc1/C=N/NC(=O)Cn1cnc([N+](=O)[O-])n1	none
CCOc1cc(/C=C2\SC(=S)N(Nc3ccccc3)C2=O)ccc1O	TAAR1 agonist 51, TAAR1 antag 60
C(=C\c1ccccc1)/CN1CCN(C(c2ccccc2)c2nnnn2-c2ccc3c(c2)OCCO3)CC1 (configuration not stated)	CHRM4 antagonist 31.8
CCCc1nc2sc3ccccc3c(=O)c2c(=O)n1Cc1ccco1	TAAR1 agonist 68
Cc1ccc(C(C)(C)C)cc1S(=O)(=O)Nc1cccc(C(=O)N2CCN(c3ccccn3)CC2)c1	TAAR1 antag 61
C=CCCN1[C@@H](Cc2ccccc2)COc2ccccc2S1(=O)=O	none (no result: M4 PAM, M4 ag, CHRM4 antagonist)
CC(=O)c1cc2c(cc1NC(=O)C1CCC1)OCO2	M4 PAM 23.6
Cc1ccc(S(=O)(=O)N2[C@@H](c3cccc(Cl)c3)C(C(=O)O)=CC[C@H]2c2ccc(Cl)cc2)cc1	TAAR1 antag 52.2
COc1cc(C(O)c2nc(-c3cc(F)cc(F)c3)cs2)ccc1F (configuration not stated)	none
CCCCCCCCN1C(=O)[C@H](CC(=O)N2CCCCC2)C[C@@]2(C(=O)OC)CCCCC=C12	none
CCN(CC)c1ncnc2c1ncn2Cc1c(Cl)cccc1Cl	M4 PAM 22
Cc1nc2nc(SCC(=O)NCCCN3CCCC3)nn2c(C)c1Cc1ccccc1Cl	CHRM4 antagonist 27
COc1ccccc1NC(=O)Nc1nc(CC(=O)NCc2ccccn2)cs1	none
Cc1cc(NC(=O)CN(C)CC(=O)Nc2ccc(Cl)c(C(F)(F)F)c2)no1	TAAR1 agonist 41, M4 PAM 23
COC(=O)CN1CCN(C(c2ccccc2)c2ccccc2)CC1	none
CN1CCC(N2CCN(C3CN(Cc4ccc(F)cc4)S(=O)(=O)C3)CC2)CC1 (configuration not stated)	none
C=CCNC(=S)N(C)[C@H]1C[C@H]2c3[nH]c4c(-c5ccccc5)cccc4c3CCN2C(=O)[C@H]1[C@H](C)O	none (no result: M4 PAM, M4 ag, CHRM4 antagonist)
Cc1nc(Cl)c(C(=O)NC(=O)Nc2cccc(C(F)(F)F)c2)c(C)c1[N+](=O)[O-]	TAAR1 agonist 42
COc1ccc([N+](=O)[O-])cc1NC1CCN(C(=O)c2cccs2)CC1	M4 PAM 18
COc1cccc(NC(=S)NNC(=O)c2c([N+](=O)[O-])c(C)nn2C)c1	M4 PAM 34
Cc1ccc(NC(=O)CCC(=O)Nc2nnc(C3CCCCC3)s2)cc1	M4 PAM 20
Cc1ccc(S(=O)(=O)Nc2ccc(C(=O)N3CCCC3)cc2)cc1	none
c1ccc2c(c1)OCc1nccn1-2	none (no result: M4 PAM, M4 ag, CHRM4 antagonist)
O=C(NCCc1ccccc1)c1noc2c1CCc1ccccc1-2	TAAR1 antag 67
COc1ccc(S(=O)(=O)N(C)C[C@H]2Oc3ccc(NS(=O)(=O)c4ccc(F)cc4)cc3C(=O)N([C@H](C)CO)C[C@@H]2C)cc1	none
CCOc1cc(/C=C2\CCC/C(=C\c3cc(Cl)c(O)c(OCC)c3)C2=O)cc(Cl)c1O	TAAR1 antag 55.8, CHRM4 antagonist 47.2
CN(C)CCN1CCN(C2CN(CCc3ccccc3)S(=O)(=O)C2)CC1 (configuration not stated)	none
CCOC(=O)[C@H]1[C@H]2COc3ccc(C)cc3[C@@H]2N2C(=O)c3cc(OC)c(OC)cc3NC(=O)[C@@]12C	none
CCN(C(=O)C1CCCN1S(=O)(=O)c1cccc2nsnc12)c1ccccc1 (configuration not stated)	none
NC(=O)C(CCCCN1CCCCC1)(c1ccccc1)c1ccccc1	CHRM4 antagonist 37
CC(C)OC(=O)N(C)C[C@H]1OCc2cn(nn2)CCCC(=O)N([C@@H](C)CO)C[C@@H]1C	none (no result: M4 PAM, M4 ag, CHRM4 antagonist)
COC(=O)c1ccccc1NC(=O)COC(=O)c1ccccc1N=Nc1ccc(N(C)C)cc1	none
O=C(O)CC/C(=N\NC(=O)CNC(=O)/C=C/c1ccccc1)c1ccccc1	none
CN(C)S(=O)(=O)c1cccc(-c2nnc(SCC(=O)NCCCCCC(=O)O)n2-c2ccc(F)cc2)c1	M4 PAM 25
Clc1ccc(C2=CC(c3ccco3)n3ncnc3N2)cc1 (configuration not stated)	TAAR1 agonist 107.1
COC(=O)[C@]12C[C@H](CC(=O)N3CCCC3)C(=O)N(CCC3=CCCCC3)C1=C[C@H](C(C)(C)C)O[C@@H]2C	none (no result: M4 PAM, M4 ag, CHRM4 antagonist)
CC[C@H](NC(=O)[C@H]1O[C@@H](n2cnc3c(=O)[nH]c(N)nc32)[C@H](O)[C@@H]1O)c1ccccc1	none (no result: M4 PAM, M4 ag, CHRM4 antagonist)
CCOCCc1nnc(NC(=O)Cc2ccccc2)s1	none
COc1ccc(C2CC(=O)C(c3ccc(C(N)=O)cc3)=CN2Cc2ccccc2)cc1 (configuration not stated)	none (no result: M4 PAM, M4 ag, CHRM4 antagonist)
COc1cc(-c2cc(NC(C)=O)c3ncc(-c4ccccc4)n3c2)cc(OC)c1OC	TAAR1 antag 49
COc1cccc(N(C(=O)c2snc(C(N)=O)c2N)C(C(=O)NCc2ccccc2)c2ccc(O)cc2)c1 (configuration not stated)	TAAR1 antag 54

Compound activity from PubChem BioAssay.
